Source: publication PMC6118327 (Biochimica et biophysica acta. Biomembranes, 2017)
Numbering of substitutions follows the chain as printed. Values joined by “and” are separate entries in the source; they are usually repeats but may differ in a detail not shown here. Equal entries are not always repeated. Blank lines part the entries; values can stand above or below the molecule they belong to.

Tests used:
mUCP3 [1] = biological target: T1, mUCP3 (Mus musculus, UniProt P56501); format: biochemical; settings: for dependence of mUCP3 inhibition on AA concentration: 10 vs 15 mol% AA, 1 mM ATP, 2 mM ADP, 5 mM AMP
T1 sequence (P56501 1-308): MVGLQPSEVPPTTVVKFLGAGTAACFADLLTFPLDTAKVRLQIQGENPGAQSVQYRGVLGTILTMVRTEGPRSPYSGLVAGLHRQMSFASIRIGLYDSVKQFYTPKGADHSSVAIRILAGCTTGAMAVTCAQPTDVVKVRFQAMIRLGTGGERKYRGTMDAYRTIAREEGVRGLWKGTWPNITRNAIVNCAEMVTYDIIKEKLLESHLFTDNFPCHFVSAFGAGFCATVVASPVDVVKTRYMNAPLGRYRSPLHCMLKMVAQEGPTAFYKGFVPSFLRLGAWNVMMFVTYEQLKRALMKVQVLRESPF
Outline: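 Recombinant mouse protein reconstituted into DOPC/DOPE/CL (45:45:10) liposomes. Bilayers formed at 1.5 mg/ml lipid, 6 μg protein/mg lipid, AA 10 or 15 mol%. Run in 50 mM Na₂SO₄/10 mM MES/10 mM Tris/0.6 mM EGTA, pH 7.35, 32°C. I/V recorded −50 to +50 mV, including with 2 mM ATP. G from linear fit at 0 mV gives relative conductance. IC50 and maximum inhibition come from a four-parameter logistic fit. AA-dependence tested at 1 mM ATP, 2 mM ADP, 5 mM AMP. Mean ± SD, ≥3 experiments.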

mUCP3 [2] = biological target: T1, mUCP3; test: AFM recognition imaging and force spectroscopy, PN-UCP bond lifetime; format: binding; settings: for change of UCP3-PN lifetime with AA concentration: 15 mol% vs 10 mol% AA; for lifetime of mUCP3-PN interaction: PN bound to AFM tip, supported EPL membranes, pH 7.35, 21°C
Outline: (§1)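 Mouse protein from E. coli inclusion bodies, solubilised in 2% SLS and reconstituted into EPL liposomes. Proteoliposomes incubated 10 min on fresh mica to form supported bilayers. For AA competition, mixed with AA liposomes to 1 mg/ml final lipid. AFM tips carried EDA-ATP, -ADP or -AMP via PEG-acetal linker. Recognition imaging plus force spectroscopy run in 50 mM Na₂SO₄/10 mM MES/10 mM Tris/0.6 mM EGTA, pH 7.35, 21°C. Lifetimes from maximum-likelihood Bell-Evans fits; mean ± SD, ≥3 experiments.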

mUCP1 [3] = biological target: T2, mUCP1 (Mus musculus, UniProt P12242); test: as above; format: binding; settings: for change of UCP1-PN lifetime with AA concentration: 15 mol% vs 10 mol% AA; for lifetime of mUCP1-PN interaction: PN bound to AFM tip, supported EPL membranes, pH 7.35, 21°C
T2 sequence (P12242 1-307): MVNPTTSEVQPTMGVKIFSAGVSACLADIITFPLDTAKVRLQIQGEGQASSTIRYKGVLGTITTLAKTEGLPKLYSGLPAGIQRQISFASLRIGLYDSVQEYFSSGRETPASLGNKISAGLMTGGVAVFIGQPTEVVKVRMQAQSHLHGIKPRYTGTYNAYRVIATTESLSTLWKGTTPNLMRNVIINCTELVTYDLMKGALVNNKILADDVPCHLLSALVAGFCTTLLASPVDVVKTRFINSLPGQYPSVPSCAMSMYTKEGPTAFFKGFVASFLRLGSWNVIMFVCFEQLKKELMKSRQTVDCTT
Outline: as §1

mUCP3R84Q = biological target: T3, mUCP3R84Q (Mus musculus, UniProt P56501, R84Q); test: Relative conductance of UCP3 mutant in planar bilayer membranes; format: biochemical; settings: 15 mol% AA; for inhibition of mutant compared to wild type mUCP3: 2 mM ATP, 4 mM ADP or 8 mM AMP
T3 sequence (P56501 1-308 R84Q): T1 sequence (P56501 1-308) with R84Q
Outline: (§2)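 Arginine point mutants made by site-directed mutagenesis, expressed in E. coli Rosetta and reconstituted like wild type. Planar DOPC/DOPE/CL (45:45:10) bilayers carried 15 mol% AA; buffer pH 7.35, 32°C. Relative conductance compared with wild type after nucleotide addition: UCP1 mutants 5 mM ATP, ADP or AMP; UCP3 mutant 2 mM ATP, 4 mM ADP or 8 mM AMP. Mean ± SD, ≥3 experiments.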

mUCP1R277L = biological target: T4, mUCP1R277L (Mus musculus, UniProt P12242, R277L); test: Relative conductance of UCP1 mutant in planar bilayer membranes; format: biochemical; settings: PN 5 mM; 15 mol% AA
T4 sequence (P12242 1-307 R277L): T2 sequence (P12242 1-307) with R277L
Outline: as §2

mUCP1R183T = biological target: T5, mUCP1R183T (Mus musculus, UniProt P12242, R183T); test: as above; format: biochemical; settings: PN 5 mM; 15 mol% AA
T5 sequence (P12242 1-307 R183T): T2 sequence (P12242 1-307) with R183T
Outline: as §2

mUCP1 R84Q = biological target: T6, mUCP1 R84Q (Mus musculus, UniProt P12242, R84Q); test: as above; format: biochemical; settings: PN 5 mM; 15 mol% AA
T6 sequence (P12242 1-307 R84Q): T2 sequence (P12242 1-307) with R84Q
Outline: as §2

mUCP1 [4] = biological target: T2, mUCP1; format: biochemical; settings: for extent of inhibition at high PN concentration: DOPC/DOPE/CL membranes, pH 7.35, 32°C
Outline: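 Inclusion-body mouse protein reconstituted into DOPC/DOPE/CL (45:45:10) proteoliposomes. Planar bilayers made at 1.5 mg/ml lipid, AA 10 or 15 mol% in the lipid solution, sulfate/MES/Tris/EGTA buffer pH 7.35, 32°C. I/V swept −50 to +50 mV; G at zero voltage from linear fit, normalised to AA-only and UCP+AA membranes. Titrations of nucleotides or phosphate fitted by four-parameter logistic for IC50 and maximum inhibition. AA comparison used 1 mM ATP, 2 mM ADP, 2 mM AMP. Mean ± SD, ≥3 experiments.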

mUCP3 R278L = biological target: T7, mUCP3 R278L (Mus musculus, UniProt P56501, R278L); test: Relative conductance of UCP3 mutant in planar bilayer membranes; format: biochemical; settings: 3 mM ammonium-phosphate-dibasic; 15 mol% AA
T7 sequence (P56501 1-308 R278L): T1 sequence (P56501 1-308) with R278L

mUCP3 R184T = biological target: T8, mUCP3 R184T (Mus musculus, UniProt P56501, R184T); test: as above; format: biochemical; settings: 3 mM ammonium-phosphate-dibasic; 15 mol% AA
T8 sequence (P56501 1-308 R184T): T1 sequence (P56501 1-308) with R184T

mUCP3 [5] = biological target: T1, mUCP3; format: biochemical; settings: membrane reconstituted with AA and mUCP3, pH gradient; seven independent experiments
[6] = DOPC/DOPE/CL membranes, 15 mol% AA, pH 7.35, 32°C
[7] = lower FFA concentrations vs 15 mol% AA

- current I and total membrane conductance G after addition of inhibitor (mUCP3 [1]; 2 mM ATP, 15 mol% AA): decreased
- dependence of mUCP3 inhibition on AA concentration (mUCP3 [1]): higher at lower AA concentration
- PN concentration at which maximum inhibition is achieved (mUCP3 [1]; [6]): approx. 4 mM
- change of UCP3-PN lifetime with AA concentration (mUCP3 [2]): significantly increased
- lifetime of mUCP3-PN interaction (mUCP3 [2]): 1.33 s
- change of UCP1-PN lifetime with AA concentration (mUCP1 [3]): significantly increased
- lifetime of mUCP1-PN interaction (mUCP1 [3]): 1.12 s
- inhibition of mutant compared to wild type mUCP3 (mUCP3R84Q): decreased the strength
- inhibition of mutant compared to mUCP1 wt (mUCP1R277L): similarly reduced
- inhibition of mutant compared to mUCP1 wt (mUCP1R183T): similarly reduced
- inhibition of mutant compared to mUCP1 wt (mUCP1 R84Q): similarly reduced
Molecule: Nc1ncnc2c1ncn2[C@@H]1O[C@H](COP(=O)(O)OP(=O)(O)OP(=O)(O)O)[C@@H](O)[C@H]1O [ATP]

- extent of inhibition at high inhibitor concentration (mUCP3 [1]; [6]): fully inhibit
- maximum inhibition of mUCP1 (mUCP1 [4]; 15 mol% AA): lower than 100%
- extent of inhibition at high PN concentration (mUCP1 [4]; 15 mol% AA): partially inhibit
- change of UCP3-PN lifetime with AA concentration (mUCP3 [2]): unaffected
- lifetime of mUCP3-PN interaction (mUCP3 [2]): 0.13 s
- change of UCP1-PN lifetime with AA concentration (mUCP1 [3]): unaffected
- lifetime of mUCP1-PN interaction (mUCP1 [3]): 0.16 s
- inhibition of mutant compared to wild type mUCP3 (mUCP3R84Q): did not affect
- inhibition of mutant compared to mUCP1 wt (mUCP1R277L): no longer able to inhibit
- inhibition of mutant compared to mUCP1 wt (mUCP1 R84Q): did not affect
Molecule: Nc1ncnc2c1ncn2[C@@H]1O[C@H](COP(=O)(O)O)[C@@H](O)[C@H]1O [AMP]

- maximum inhibition of mUCP3 by Pi (mUCP3 [1]; 15 mol% AA, curve fitting): ~ 60%
- extent of inhibition at high inhibitor concentration (mUCP3 [1]; [6]): only partial inhibition
- IC50 (mUCP3 [1]; read-out: IC50 of Pi inhibition, 15 mol% AA, curve fitting): ~1000 µM and 1000 µM
- IC50 of mUCP1 inhibition by Pi compared with mUCP3 (mUCP1 [4]; 15 mol% AA, curve fitting): similar
- maximum inhibition of mUCP1 by Pi compared with mUCP3 (mUCP1 [4]; 15 mol% AA, curve fitting): similar
Molecule: O=P(O)(O)O [Pi, inorganic phosphate]
- effect of mutation on inhibition by phosphate (mUCP3 R278L): none of the arginine mutations had any effect
- effect of mutation on inhibition by phosphate (mUCP3 R184T): none of the arginine mutations had any effect
- effect of mutation on inhibition by phosphate (mUCP3R84Q; 3 mM ammonium-phosphate-dibasic): none of the arginine mutations had any effect

- dependence of mUCP3 inhibition on AA concentration (mUCP3 [1]): less
- maximum inhibition of mUCP1 (mUCP1 [4]; 15 mol% AA): lower than 100%
- extent of inhibition at high PN concentration (mUCP1 [4]; 15 mol% AA): partially inhibit
- change in maximum inhibition of mUCP1 at lower FFA concentration (mUCP1 [4]; [7]): No change
- effect of FFA concentration on IC50 of mUCP1 inhibition (mUCP1 [4]; [7]): affected
- change of UCP3-PN lifetime with AA concentration (mUCP3 [2]): not significant
- lifetime of mUCP3-PN interaction (mUCP3 [2]): 0.56 s
- change of UCP1-PN lifetime with AA concentration (mUCP1 [3]): significantly increased
- lifetime of mUCP1-PN interaction (mUCP1 [3]): 0.75 s
- inhibition of mutant compared to wild type mUCP3 (mUCP3R84Q): decreased the strength
- inhibition of mutant compared to mUCP1 wt (mUCP1R183T): impaired inhibition
- inhibition of mutant compared to mUCP1 wt (mUCP1 R84Q): did not affect
Molecule: Nc1ncnc2c1ncn2[C@@H]1O[C@H](COP(=O)(O)OP(=O)(O)O)[C@@H](O)[C@H]1O [ADP]

- proton transport rate κ (mUCP3 [5]): 2.56 ± 0.79 s⁻¹
B1: mUCP3: recombinant mouse uncoupling protein 3 reconstituted in planar lipid membranes (protein, UniProt P56501 1-308, looked up)
Putative mitochondrial …: T1 sequence (P56501 1-308)
